Series [1] relates to Hepatitis C virus. The series is described as follows: Antiviral activity against HCV genotype 1b Con1 infected in human HuH7 cells harboring HCV subgenomic bicistronic replicon after 3 days in presence of 40% human plasma by luciferase reporter gene assay. The series is classed as functional, cell-based, Hepacivirus hominis. The following applies: genotype 1b Con1, Huh-7, 72 h. A digest of the protocol: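 Subgenomic genotype 1a (H77) or 1b (Con1) replicons carrying firefly luciferase, transfected into Huh-7 cells. Replication inhibition was read as luciferase level in cell lysate on a luminometer and reported as EC50. Runs were done without human plasma or with 40% human plasma added, to assess inhibitor–protein binding.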

Series [2] is described as follows: Half life in Sprague-Dawley rat at 5 mg/kg, po. The following applies: in vivo. Type of series: ADME, organism-based. Summed up: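 Sprague-Dawley rats, n = 3 per experiment; solution in DMSO:PEG400 (1:9, v/v) given IV or oral; 5 mg/kg for both routes, and 30 mg/kg oral; plasma t1/2, Vss, clearance, Cmax, AUC and F% determined.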
Series [3] is described as follows: Volume of distribution at steady state in Sprague-Dawley rat at 5 mg/kg, iv. Type of series: ADME, organism-based. To be noted: in vivo, read-out: Vdss. Summed up:
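Sprague-Dawley rats, n = 3 per experiment, each given a 5 mg/kg intravenous dose. The compound was formulated as a solution in DMSO:PEG400 (1:9, v/v). Plasma concentration–time data were used to derive pharmacokinetic parameters, including Vss.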

Series [4] can be described thus: Volume of distribution at steady state in dog at 2.5 mg/kg, iv. The series is classed as ADME, organism-based, Canis lupus familiaris. The following applies: in vivo, read-out: Vdss.
A short description of series [5]: Drug level in dog liver at 2.5 mg/kg, po after 24 hrs. The series is classed as ADME, organism-based, Canis lupus familiaris. To be noted: read-out: Drug uptake. Summed up:
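Dogs given oral doses; liver tissue and plasma drug levels measured at 12 and 24 h; liver:plasma ratio calculated.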

The nature of series [6]: Ratio of drug level in dog liver to plasma at 2.5 mg/kg, po after 24 hrs. The series is classed as ADME, organism-based, Canis lupus familiaris.
A short description of series [7]: Cmax in dog at 30 mg/kg, po. Type of series: ADME, organism-based, Canis lupus familiaris. Also on record: dose 30 mg/kg, route oral. To be noted: in vivo.
For series [8], the system named is Canis familiaris. The series is described as follows: AUC in dog at 30 mg/kg, po. The series is classed as ADME, organism-based, Canis lupus familiaris. The following applies: in vivo.
Series [9] deals with Plasma. Description: Drug level in po dosed Sprague-Dawley rat plasma up to 24 hrs. The series is classed as ADME, organism-based. To be noted: in vivo. A digest of the protocol: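 Sprague-Dawley rats given oral doses; liver tissue and plasma levels measured at 12 and 24 h; liver:plasma ratio calculated.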
Series [10] can be described thus: Inhibition of HCV genotype 2a NS5B RNA dependent RNA polymerase assessed as reduction in [3H]UTP incorporation in to RNA preincubated for 15 mins followed by [3H]UTP addition measured after 3 hrs by microbeta scintillation counting method. Also on record: species or system Hepatitis C virus subtype 2a.
The nature of series [11]: Cmax in human at 80 mg administered as single dose. Type of series: ADME. To be noted: in vivo. Also on record: dose 80 mg. A digest of the protocol:
(§1)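 Single oral doses of 80, 160 or 320 mg in healthy subjects; plasma concentration-time profiles reported as mean (+SD); Cmax and terminal phase half-life derived.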

The nature of series [12]: Tmax in human at 80 mg administered as single dose. Type of series: ADME. To be noted: in vivo.
The nature of series [13]: AUC (infinity) in human at 80 mg administered as single dose. Type of series: ADME. Also on record: dose 80 mg, time infinity. The following applies: in vivo. Summed up: as §1
A short description of series [14]: Terminal half life in human at 160 mg administered as single dose. Type of series: ADME. The following applies: in vivo, read-out: beta t1/2 (converted). A digest of the protocol: as §1
A short description of series [15]: AUC (infinity) in human at 160 mg administered as single dose. Type of series: ADME. Also on record: dose 160 mg, time infinity. To be noted: in vivo. Summed up:
as §1

Series [16] has as its system Hepatitis C virus. Description: Antiviral activity against HCV genotype 1 infected in human assessed as decrease in viral RNA load at 160 mg administered once daily for 2 days. The series is classed as functional, Hepacivirus hominis. Summed up: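 HCV GT1-infected patients (N=4) given 160 mg once daily for 2 days; read-out was least squares mean maximum decrease from baseline in HCV RNA (log10 IU/mL).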

Series [17] in a line: Cmax in human infected with HCV genotype 1 at 160 mg administered once daily for 2 days. The following applies: in vivo. Also on record: dose 160 mg. The series is classed as ADME. Summed up: (§2)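 HCV GT1-infected patients (N=4) given 160 mg once daily for 2 days; plasma Cmax, AUC and t1/2 determined.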
Series [18] is described as follows: Tmax in human infected with HCV genotype 1 at 160 mg administered once daily for 2 days. Type of series: ADME. The following applies: in vivo.
Series [19] can be described thus: Half life in human infected with HCV genotype 1 at 160 mg administered once daily for 2 days. The series is classed as ADME. The following applies: in vivo. Summed up: as §2

One may read the EC50 as the concentration giving half of the maximal effect. As usually defined, the Kp is the ratio of the level in a tissue or fluid to that in plasma or blood. The term Cmax denotes the peak of the concentration-time curve. One may read the AUC as the area under the concentration-time curve, a measure of exposure. A high value points to more exposure. The term IC50 denotes the midpoint of a concentration-inhibition curve. In general, Tmax refers to the time from dosing to the highest level. One may read the AUC(0-inf) as total exposure, with the tail of the curve extrapolated. A high value points to more exposure.

Regarding `COc1c(/C=C/c2ccc(NS(C)(=O)=O)cc2)cc(-n2ccc(=O)[nH]c2=O)cc1C(C)(C)C` [ABT-072], in [1], the EC50 is 0.0024 µM. Further, the half-life is 3.1 h in [2], 7.63 h in series [14] and 8.56 h in [19]. Besides, the results for the Vd in series [3] and in series [4] were 3.7 L/kg and 1.5 L/kg, respectively. Further, the concentration at 24 h in [5] is more than 1000 ng/g. Besides, in [6], the Kp at 24 h turned out to be 10. For the same compound, the results for the Cmax in [7], in series [11] and in series [17] were 7560 ng/mL, 180 ng/mL and 415 ng/mL, respectively. The compound also gave an AUC in series [8] of 124000 ng·h/mL. Further, the Drug uptake entry in series [9] was “Dose-dependent effect”. Besides, the IC50 in [10] was determined as 23 µM. Further, the Tmax worked out at 5.1 h in series [12] and 3.6 h in series [18]. Also, the total exposure AUC(0-inf) in series [13] amounted to 2440 ng·h/mL; in series [15], 4640 ng·h/mL. The Activity in series [16] was 1.18 log10IU/ml.

Values taken from ChEMBL document CHEMBL4024799, “Synthesis and Biological Characterization of Aryl Uracil Inhibitors of Hepatitis C Virus NS5B Polymerase: Discovery of ABT-072, a trans-Stilbene Analog with Good Oral Bioavailability” (J Med Chem, 2018).
